Test results taken from ChEMBL document CHEMBL1156566, “Investigations on the 4-quinolone-3-carboxylic acid motif. 1. Synthesis and structure-activity relationship of a class of human immunodeficiency virus type 1 integrase inhibitors” (J Med Chem, 2008).

How the values were obtained:
[1] = Cytotoxicity against human MT4 cells by MTT assay; assay type: cell-based
Summary of the method: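 Human lymphocyte MT-4 cultures were read by MTT in the MT-4/MTT format.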

[2] = molecular target: T1, Human immunodeficiency virus type 1 integrase (Human immunodeficiency virus 1, UniProt Q7ZJM1); test: Inhibition of HIV1 integrase by overall integration assay
[3] = test system: Human immunodeficiency virus 1; test: Antiviral activity against HIV1 3B in MT4 cells assessed as inhibition of virus-induced cytopathic effect by MTT assay; assay type: functional, organism-based; conditions: Human immunodeficiency virus 1, 3B
Summary of the method: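 Human lymphocyte MT-4 cultures were infected with HIV-1, and protection from virus-induced cytopathic effect was read by MTT.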

[4] = molecular target: T1, Human immunodeficiency virus type 1 integrase; test: Inhibition of HIV1 integrase DNA strand transfer activity
[5] = molecular target: T1, Human immunodeficiency virus type 1 integrase; test: Inhibition of HIV1 integrase 3'-processing activity

T1 sequence (Q7ZJM1 whole entry): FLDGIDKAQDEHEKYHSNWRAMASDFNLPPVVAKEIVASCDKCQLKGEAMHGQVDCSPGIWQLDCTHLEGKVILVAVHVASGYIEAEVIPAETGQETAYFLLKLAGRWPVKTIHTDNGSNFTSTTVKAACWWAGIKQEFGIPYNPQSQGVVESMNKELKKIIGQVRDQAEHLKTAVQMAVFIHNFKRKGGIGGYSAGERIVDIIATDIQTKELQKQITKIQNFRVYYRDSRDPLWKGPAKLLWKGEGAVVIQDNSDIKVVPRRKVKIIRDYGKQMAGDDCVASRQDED

`O=C(O)c1cn(CCO)c2ccc(Cc3cccc(Cl)c3F)cc2c1=O` showed a CC50 [1] of over 15 µM.

`COCCn1cc(C(=O)O)c(=O)c2cc(Cc3ccc(Cl)cc3Cl)ccc21` showed an IC50 [2] of 5.6 µM, an EC50 [3] of over 4.2 µM and an IC50 [4] of 16.5 µM. It also gave a CC50 [1] of 4.2 µM.

With `O=C(O)c1cn(CCO)c2ccc(Nc3cccc(Cl)c3F)cc2c1=O` the IC50 [2] was over 100 µM, the EC50 [3] was over 27.4 µM and the IC50 [4] was over 100 µM. The CC50 [1] was 27.4 µM.

Compound `COc1cc2c(cc1Cc1cccc(Cl)c1F)c(=O)c(C(=O)O)cn2[C@H](CO)C(C)C` has an EC50 [3] of 0.00037 µM and a CC50 [1] of 1.15 µM.

With `CCn1cc(C(=O)O)c(=O)c2c1C(=O)C=C(Nc1cccc(Cl)c1F)C2=O` the IC50 [2] was 9.7 µM, the EC50 [3] was over 2.4 µM and the IC50 [4] was over 100 µM. It also gave an IC50 [5] of over 100 µM and a CC50 [1] of 2.4 µM.

For `CN(C)CCn1cc(C(=O)O)c(=O)c2cc(Cc3ccc(Cl)cc3Cl)ccc21`, the IC50 [2] was 10.8 µM, the EC50 [3] was over 5.2 µM and the IC50 [4] was 24.1 µM. It also gave a CC50 [1] of 5.2 µM.

`O=C(O)c1cn(CCO)c2ccc(-c3ccccc3)cc2c1=O` gave an IC50 [2] of over 100 µM, an EC50 [3] of over 44.9 µM and an IC50 [4] of over 100 µM. It also gave a CC50 [1] of 44.9 µM.

`CCn1cc(C(=O)O)c(=O)c2c1C(=O)C=C(Nc1ccc(F)c(Cl)c1)C2=O` gave an IC50 [2] of 1 µM, an EC50 [3] of over 2.2 µM and an IC50 [4] of 2.1 µM. It also gave a CC50 [1] of 2.2 µM.

`O=C(O)c1cn(CCCCO)c2ccc(Cc3ccc(Cl)cc3Cl)cc2c1=O` showed an IC50 [2] of 0.05 µM, an EC50 [3] of over 4.2 µM and an IC50 [4] of 0.6 µM. The IC50 [5] was 16.6 µM and the CC50 [1] was 4.2 µM.

With `CCn1cc(C(=O)O)c(=O)c2c1C(=O)C=CC2=O` the IC50 [2] was 43.7 µM, the EC50 [3] was over 42.8 µM and the IC50 [4] was 58.7 µM. It also gave a CC50 [1] of 42.8 µM.

`O=C(O)c1cn(CCO)c2ccc(/C=C/c3ccccc3)cc2c1=O` gave an IC50 [2] of 71.9 µM, an EC50 [3] of over 22.6 µM and an IC50 [4] of over 100 µM. It also gave a CC50 [1] of 22.6 µM.

`O=C(O)c1cn(CCO)c2ccc(-c3ccncc3)cc2c1=O` showed an IC50 [2] of 77.6 µM, an EC50 [3] of over 138 µM and an IC50 [4] of over 100 µM. It also gave an IC50 [5] of over 100 µM and a CC50 [1] of 138 µM.

Compound `O=C(Nc1ccccc1)c1ccc2c(c1)c(=O)c(C(=O)O)cn2CCO` has an IC50 [2] of over 100 µM, an EC50 [3] of over 224 µM and an IC50 [4] of over 100 µM. It also gave a CC50 [1] of 224 µM.

For `O=C(c1ccc2c(c1)c(=O)c(C(=O)O)cn2CCO)c1ccc(Cl)cc1Cl`, the IC50 [2] was 18.7 µM, the EC50 [3] was over 21.1 µM and the IC50 [4] was over 100 µM. For the same compound, the IC50 [5] was over 100 µM and the CC50 [1] was 21.1 µM.

Compound `O=C(O)c1cn(CCO)c2ccc(Sc3ccccc3)cc2c1=O` has an IC50 [2] of 4.8 µM, an EC50 [3] of over 22.7 µM and an IC50 [4] of 18.5 µM. It also gave a CC50 [1] of 22.7 µM.

Work on `O=C(O)c1cn(CCO)c2ccc(Cc3ccc(Cl)cc3Cl)cc2c1=O` yielded an IC50 [2] of 0.07 µM, an EC50 [3] of over 5.3 µM and an IC50 [4] of 0.2 µM. It also gave a CC50 [1] of 5.3 µM.

In the case of `CCn1cc(C(=O)O)c(=O)c2cc(Nc3cccc(Cl)c3F)ccc21`, the IC50 [2] is reported as 38 µM, the EC50 [3] is reported as over 9.8 µM and the IC50 [4] is reported as over 100 µM. It also gave an IC50 [5] of over 100 µM and a CC50 [1] of 9.8 µM.

Work on `O=C(Nc1ccc2c(c1)c(=O)c(C(=O)O)cn2CCO)c1ccccc1` yielded an IC50 [2] of over 100 µM, an EC50 [3] of over 220 µM and an IC50 [4] of over 100 µM. It also gave a CC50 [1] of 220 µM.

`O=C(O)c1cn(CCCO)c2ccc(Cc3ccc(Cl)cc3Cl)cc2c1=O` gave an IC50 [2] of 0.9 µM, an EC50 [3] of over 3.6 µM and an IC50 [4] of 1.3 µM. It also gave a CC50 [1] of 3.6 µM.

With `O=C(O)c1cn(CCO)c2ccc(Oc3ccc(F)c(Cl)c3)cc2c1=O` the IC50 [2] was 86.9 µM, the EC50 [3] was over 9.9 µM and the IC50 [4] was over 100 µM. The IC50 [5] was over 100 µM and the CC50 [1] was 9.9 µM.

`O=C(c1ccc2c(c1)c(=O)c(C(=O)O)cn2CCCO)c1ccc(Cl)cc1Cl` gave an IC50 [2] of 73.9 µM, an EC50 [3] of over 17.5 µM and an IC50 [4] of over 100 µM. The IC50 [5] was over 100 µM and the CC50 [1] was 17.5 µM.

`O=C(c1ccc2c(c1)c(=O)c(C(=O)O)cn2CCCCO)c1ccc(Cl)cc1Cl` showed an IC50 [2] of 54.9 µM, an EC50 [3] of over 17 µM and an IC50 [4] of over 100 µM. For the same compound, the IC50 [5] was over 100 µM and the CC50 [1] was 17 µM.

Work on `CCn1cc(C(=O)O)c(=O)c2c1C(=O)C=C(Sc1ccccc1)C2=O` yielded an IC50 [2] of 4.6 µM, an EC50 [3] of over 30 µM and an IC50 [4] of 1.6 µM. The CC50 [1] was 30 µM.
